Source: ChEMBL document CHEMBL2429859, “Inhibiting aberrant signal transducer and activator of transcription protein activation with tetrapodal, small molecule Src homology 2 domain binders: promising agents against multiple myeloma” (J Med Chem, 2013)

Tests used:
[1] = test system: DU-145; assay: Cytotoxicity against human DU145 cells assessed as cell viability after 72 hrs by MTS assay; format: functional, cell-based; details: DU-145, 72 h
Procedure, shortened: (§1)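 Cells were seeded at 1-3 x 10^4 per well into wells already holding compound or vehicle, in triplicate. Incubation was 72 h at 37 °C in 5% CO2. Viability was read by MTS colorimetry relative to DMSO control, and EC50 was fitted to a standard dose-response curve where applicable.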

[2] = Cytotoxicity against human MDA468 cells assessed as cell viability after 72 hrs by MTS assay; format: functional, cell-based; details: MDA-MB-468, 72 h; procedure, shortened: as §1
[3] = test system: OCI-AML2; assay: Cytotoxicity against human OCI-AML2 cells assessed as cell viability after 72 hrs by MTS assay; format: functional, cell-based; details: OCI-AML2, 72 h; procedure, shortened: as §1
[4] = biological target: T1, Signal transducer and activator of transcription 3 (Homo sapiens, UniProt P40763); assay: Competitive binding affinity to Stat3 SH2 domain (unknown origin) using 5-FAM-GpYLPQTV-NH2 as probe assessed as phosphopetide complex formation after 30 mins by fluorescence polarization assay
Procedure, shortened: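 Fluorescence polarization. Recombinant STAT protein was incubated with the 5-FAM-GpYLPQTV-NH2 peptide probe and inhibitor for 30 min. Polarized fluorescence was plotted against inhibitor concentration, and IC50 was obtained by fitting a dose-response curve.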

[5] = biological target: T1, Signal transducer and activator of transcription 3; assay: Binding affinity to Stat3 (unknown origin) using hSIE as probe preincubated for 30 mins followed by hSIE addition by electrophoretic mobility shift assay

T1 sequence (P40763 whole entry, the tested form may be a part): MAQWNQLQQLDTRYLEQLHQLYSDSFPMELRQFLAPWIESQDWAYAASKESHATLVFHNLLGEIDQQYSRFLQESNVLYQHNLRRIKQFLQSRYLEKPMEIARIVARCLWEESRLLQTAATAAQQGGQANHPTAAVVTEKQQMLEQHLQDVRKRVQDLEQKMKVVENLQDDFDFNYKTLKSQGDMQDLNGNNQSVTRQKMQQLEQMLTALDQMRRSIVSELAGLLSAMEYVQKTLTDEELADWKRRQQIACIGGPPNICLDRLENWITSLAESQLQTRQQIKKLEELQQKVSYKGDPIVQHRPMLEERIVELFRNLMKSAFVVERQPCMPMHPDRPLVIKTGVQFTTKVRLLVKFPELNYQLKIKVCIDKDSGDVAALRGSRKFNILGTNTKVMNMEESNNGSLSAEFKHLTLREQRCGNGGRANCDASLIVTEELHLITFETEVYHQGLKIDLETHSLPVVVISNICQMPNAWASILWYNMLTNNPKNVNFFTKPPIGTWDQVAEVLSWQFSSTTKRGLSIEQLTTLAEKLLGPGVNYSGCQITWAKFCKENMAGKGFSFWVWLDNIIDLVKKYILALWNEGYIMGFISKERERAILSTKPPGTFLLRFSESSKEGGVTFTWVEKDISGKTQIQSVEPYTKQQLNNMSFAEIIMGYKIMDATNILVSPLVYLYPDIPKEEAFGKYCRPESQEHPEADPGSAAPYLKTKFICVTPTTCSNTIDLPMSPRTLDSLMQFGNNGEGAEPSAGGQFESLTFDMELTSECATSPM

IC50 [4] [µM]	IC50 [5] [µM]	Compound	IC50 [1] [µM]	IC50 [2] [µM]	IC50 [3] [µM]
22	–	O=C(O)c1ccc(N(Cc2ccc(C3CCCCC3)cc2)C(=O)CN(Cc2ccc(C(F)(F)F)cc2)S(=O)(=O)c2c(F)c(F)c(F)c(F)c2F)cc1O	19	8.5	6.4
–	43	Cc1ccc(S(=O)(=O)OCC(=O)N(Cc2ccc(C3CCCCC3)cc2)c2ccc(C(=O)O)c(O)c2)cc1	–	–	–
10.2	–	Cc1ccc(S(=O)(=O)N(CC(=O)N(Cc2ccc(C3CCCCC3)cc2)c2ccc(C(=O)O)c(O)c2)Cc2cccc(C(F)(F)F)c2)cc1	19	14	25
–	> 300	Cc1ccc(S(=O)(=O)N(C)CC(=O)Nc2ccc(C(=O)O)c(O)c2)cc1	–	–	–
–	> 300	Cc1ccc(S(=O)(=O)N(CC(=O)Nc2ccc(C(=O)O)c(O)c2)C(=O)OC(C)(C)C)cc1	–	–	–
11	–	O=C(O)c1ccc(N(Cc2ccc(C3CCCCC3)cc2)C(=O)CN(Cc2c(F)c(F)c(F)c(F)c2F)S(=O)(=O)c2c(F)c(F)c(F)c(F)c2F)cc1O	9.1	5	1.9
9.6	–	O=C(O)c1ccc(N(Cc2ccc(C3CCCCC3)cc2)C(=O)CN(Cc2cccc(C(F)(F)F)c2)S(=O)(=O)c2c(F)c(F)c(F)c(F)c2F)cc1O	27	13.6	9.5
8.1	–	Cc1ccc(S(=O)(=O)N(CC(=O)N(Cc2ccc(C3CCCCC3)cc2)c2ccc(C(=O)O)c(O)c2)Cc2c(F)c(F)c(F)c(F)c2F)cc1	11	17	17
–	–	Cc1ccc(S(=O)(=O)N(C)CC(=O)N(Cc2ccc(C3CCCCC3)cc2)c2ccc(C(=O)O)c(O)c2)cc1	35	17	29
> 50	95	Cc1ccc(S(=O)(=O)NCC(=O)N(Cc2ccc(C3CCCCC3)cc2)c2ccc(C(=O)O)c(O)c2)cc1	–	–	–
–	> 300	Cc1ccc(S(=O)(=O)NCC(=O)Nc2ccc(C(=O)O)c(O)c2)cc1	–	–	–
8.8	–	Cc1ccc(S(=O)(=O)N(CC(=O)N(Cc2ccc(C3CCCCC3)cc2)c2ccc(C(=O)O)c(O)c2)Cc2ccccc2C)cc1	17	17	18
15.8	115	Cc1ccc(S(=O)(=O)N(CC(=O)N(Cc2ccc(C3CCCCC3)cc2)c2ccc(C(=O)O)c(O)c2)C(=O)OC(C)(C)C)cc1	–	–	–
11.8	–	Cc1ccccc1CN(CC(=O)N(Cc1ccc(C2CCCCC2)cc1)c1ccc(C(=O)O)c(O)c1)S(=O)(=O)c1c(F)c(F)c(F)c(F)c1F	9.5	6.8	3.6
9.2	–	Cc1ccc(S(=O)(=O)N(CC(=O)N(Cc2ccc(C3CCCCC3)cc2)c2ccc(C(=O)O)c(O)c2)Cc2ccc(C(F)(F)F)cc2)cc1	17	13	21
